Experimental findings from ChEMBL document CHEMBL1145589, “Discovery of benzamide tetrahydro-4H-carbazol-4-ones as novel small molecule inhibitors of Hsp90” (Bioorg Med Chem Lett, 2008) are described below.

For assay [1], the system named is SK-BR-3. Kind of assay: Inhibition of Her2 degradation in human SKBR3 cells by ELISA. It is filed as functional, cell-based. An outline of the steps:
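Cellular ELISA in SKBR3 cells treated 24 h with compound, then methanol-fixed; Her2 detected with mouse anti-Her2 primary and peroxidase-conjugated anti-mouse secondary antibody; IC50 determined.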
In general terms: An ELISA detects its analyte on a solid surface through an enzyme-linked reagent.

A short description of assay [2]: Binding affinity to Hsp90 in pig spleen extract by Bradford protein assay. It is filed as tissue-based, Sus scrofa.
Assay [3] deals with LNCaP. Kind of assay: Inhibition of cell proliferation in human LNCAP cells. It is filed as functional, cell-based. Summed up:
(§1)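 Cells seeded in 96-well plates; compound added 24 h later, then growth continued for a further 72 or 144 h depending on the line's growth rate before proliferation was measured.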

Assay [4] concerns SK-MEL-5. Kind of assay: Inhibition of cell proliferation in human SKMEL5 cells. The assay is classed as functional, cell-based. An outline of the steps: as §1
Assay [5] has as its system MDA-MB-231. Kind of assay: Inhibition of cell proliferation in human MDA-MB-231 cells. It is filed as functional, cell-based. An outline of the steps: as §1
The test system of assay [6] is A-375. Kind of assay: Induction of Hsp70 in human A375 cells. It is filed as functional, cell-based. Summed up:
(§2)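 High content imaging: A375 cells treated 24 h with compound, fixed in 4% PBS-buffered formalin, probed with anti-Hsp70 or anti-phospho-S6 primary antibodies, then TRITC- or FITC-conjugated secondaries, and imaged.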

Assay [7] can be described thus: Inhibition of pS6 in A375 cells. It is filed as cell-based. As to conditions: A-375. Summed up:
as §2

For assay [8], the system named is MCF7. Kind of assay: Inhibition of cell proliferation in human MCF7 cells. The assay is classed as functional, cell-based. An outline of the steps:
as §1

The nature of assay [9]: Inhibition of pErk in AU565 cells. It is filed as cell-based.
Assay [10] concerns HT-29. Kind of assay: Inhibition of cell proliferation in human HT29 cells. The assay is classed as functional, cell-based. Summed up:
as §1

Assay [11] relates to PC-3. Kind of assay: Inhibition of cell proliferation in human PC3 cells. It is filed as functional, cell-based. Summed up:
as §1

Assay [12] has as its system A-375. Kind of assay: Inhibition of cell proliferation in human A375 cells. It is filed as functional, cell-based. An outline of the steps: as §1
Assay [13] deals with SK-BR-3. Kind of assay: Inhibition of Her2 degradation in human SKBR3 cells.
In assay [14] the test system is NCI-H460. Kind of assay: Inhibition of cell proliferation in human NCI-H460 cells. The assay is classed as functional, cell-based. An outline of the steps:
as §1

The test system of assay [15] is SW-620. Kind of assay: Inhibition of cell proliferation in human SW620 cells. The assay is classed as functional, cell-based. An outline of the steps: as §1

Turning to `N#Cc1cc(-n2c3c(c4ccccc42)C(=O)CCC3)ccc1C(N)=O`, in [1], the IC50 (as a rule, the concentration that inhibits the measured activity by half) was greater than 50 µM. In addition, the Kd – broadly, the concentration at which binding is half-saturated – in assay [2] was greater than 10000 nM.
Turning to `NC(=O)c1ccc(-n2c3c(c4ccccc42)C(=O)CCC3)cc1Br`, the half-inhibitory concentration (IC50) in [1] was greater than 10 µM. In [2], this compound displayed a Kd greater than 10000 nM.
In assay [2], `CC1CC(=O)c2c(n(-c3ccc(C(N)=O)c(Br)c3)c3ccccc23)C1` (centres undefined) came in with an equilibrium dissociation constant (Kd) greater than 10000 nM.
As to `NC(=O)c1ccc(-n2c3c(c4ccccc42)C(=O)CCC3)cc1NC1CCOCC1`, the 50% inhibitory concentration (IC50) in assay [3] came to 700 nM; in [4], 340 nM; in assay [5] it was 960 nM; in [6], 230 nM; in assay [7], 70 nM; in assay [1] it was 0.56 µM. The IC50 in assay [8] is 290 nM; in assay [9] it was 590 nM; in [10] it was 370 nM; in [11], 820 nM; in assay [12] it was 400 nM; in [13], 560 nM. Moreover, the IC50 in assay [14] was determined as 900 nM; in [15] it was 260 nM. For the same compound, in [2], the equilibrium dissociation constant (Kd) stood at 410 nM.
In turn, `NC(=O)c1ccc(-n2c3c(c4ccccc42)C(=O)CCC3)cc1NC1CCC(O)CC1` (centres undefined) displayed an IC50 in [1] of 1.2 µM. In assay [2], this compound gave a dissociation constant (Kd) of 900 nM.
Regarding `NC(=O)c1ccc(-n2c3c(c4ccccc42)C(=O)CCC3)cc1NCc1ccccc1`, in assay [1], the half-inhibitory concentration (IC50) was greater than 10 µM. The compound further yielded a dissociation constant Kd in assay [2] greater than 10000 nM.
For `C=CCNc1cc(-n2c3c(c4cc(F)ccc42)C(=O)CCC3)ccc1C(N)=O`, the IC50 in assay [1] came to 5.4 µM. In addition, in [2], the Kd worked out at 250 nM.
For `CN(C)CCNc1cc(-n2c3c(c4cc(F)ccc42)C(=O)CCC3)ccc1C(N)=O`, in that order: 34 µM and 1200 nM.
Compound `CCCNc1cc(-n2c3c(c4ccccc42)C(=O)CCC3)ccc1C(N)=O` returned an IC50 in assay [1] of 5.3 µM. Binding in assay [2] was characterised by a dissociation constant (Kd) of 350 nM.
With `CC1(C)CC(=O)c2c(n(-c3ccc(C(N)=O)c(Nc4ccccc4)c3)c3ccccc23)C1`, the dissociation constant Kd in assay [2] is greater than 10000 nM.
As to `NC(=O)c1ccc(-n2c3c(c4ccccc42)C(=O)CCC3)cc1NCC1CC1`, the half-inhibitory concentration (IC50) in assay [1] came out at 1.3 µM. The affinity in [2], expressed as Kd, was 270 nM.
For `NC(=O)c1ccc(-n2c3c(c4cc(F)ccc42)C(=O)CCC3)cc1NC1CC1`, in that order: 1.3 µM and 250 nM.
Regarding `CC1(C)CC(=O)c2c(n(-c3ccc(C(N)=O)c(NC4CC4)c3)c3ccccc23)C1`, the IC50 in assay [1] stood at 0.61 µM. This compound also returned a Kd in assay [2] of 350 nM.
For `COc1cc(-n2c3c(c4ccccc42)C(=O)CCC3)ccc1C(N)=O`, the IC50 in assay [1] is greater than 50 µM. The compound also returned a dissociation constant Kd in [2] greater than 10000 nM.
Taken in the same sequence, the figures for `NC(=O)c1ccc(-n2c3c(c4ccccc42)C(=O)CCC3)cc1N` were greater than 10 µM and 2900 nM.
Taken in the same sequence, the figures for `NC(=O)c1ccc(-n2c3c(c4ccccc42)C(=O)CCC3)cc1NCc1ccncc1` were 5 µM and 820 nM.
In assay [1], `NC(=O)c1ccc(-n2c3c(c4ccccc42)C(=O)CCC3)cc1Nc1ccccc1` came in with an IC50 of 2.1 µM. The compound also came in with a dissociation constant (Kd) in [2] of 1000 nM.
In turn, `CC1(C)CC(=O)c2c(n(-c3ccc(C(N)=O)cc3)c3ccccc23)C1` returned a half-maximal inhibitory concentration (IC50) in [1] greater than 50 µM. The compound also had a dissociation constant (Kd) in assay [2] of 750 nM.
Taken in the same sequence, the figures for `NC(=O)c1ccc(-n2c3c(c4ccccc42)C(=O)CCC3)cc1` were greater than 50 µM and 1800 nM.
Taken in the same sequence, the figures for `NC(=O)c1ccc(-n2c3c(c4cc(F)ccc42)C(=O)CCC3)cc1NN1CCOCC1` were 1.6 µM and 270 nM.
Compound `CC1CC(=O)c2c(n(-c3ccc(C(N)=O)c(NC4CC4)c3)c3ccccc23)C1` (centres undefined) gave an IC50 in assay [1] of 7 µM.
In [1], `NC(=O)c1ccc(-n2c3c(c4ccccc42)C(=O)CCC3)cc1NC1CC1` came in with an IC50 of 5.4 µM. This compound also had an equilibrium dissociation constant (Kd) in assay [2] of 350 nM.
Regarding `NC(=O)c1ccc(-n2c3c(c4cc(F)ccc42)C(=O)CCC3)cc1NCc1cccnc1`, the midpoint of inhibition in assay [1], the IC50, lay at 6.5 µM. Further, the dissociation constant Kd in assay [2] was found to be 1100 nM.
Taken in the same sequence, the figures for `COCCNc1cc(-n2c3c(c4cc(F)ccc42)C(=O)CCC3)ccc1C(N)=O` were 4.1 µM and 780 nM.
With `COCCNc1cc(-n2c3c(c4ccccc42)C(=O)CCC3)ccc1C(N)=O`, the IC50 in [1] came out at 8.9 µM. This lies in the single-digit micromolar range.
As for `NC(=O)c1ccc(-n2c3c(c4ccccc42)C(=O)CCC3)cc1NC1CCC1`, the concentration for half-maximal inhibition (IC50) in [1] turned out to be 6.8 µM. The Kd in assay [2] came to 310 nM.
For `CC1CC(=O)c2c(n(-c3ccc(C(N)=O)c(NCC4CC4)c3)c3ccccc23)C1` (centres undefined), the 50% inhibitory concentration (IC50) in assay [1] stood at 6.9 µM. In addition, the dissociation constant (Kd) in [2] is 2900 nM.
Taken in the same sequence, the figures for `COc1ccc(CNc2cc(-n3c4c(c5ccccc53)C(=O)CCC4)ccc2C(N)=O)cc1` were greater than 10 µM and greater than 10000 nM.
For `NC(=O)c1ccc(-n2c3c(c4cc(F)ccc42)C(=O)CCC3)cc1NCCCN1CCOCC1`, in that order: 2.8 µM and 1100 nM.
For `NC(=O)c1ccc(-n2c3c(c4ccccc42)C(=O)CCC3)cc1NCCN1CCCC1`, in that order: 31 µM and 1900 nM.
